Measurements taken from publication PMC9722545 (Structure (London, England : 1993), 2022).

How the values were obtained:
CDK2 and CDK1 = details: no cyclins present; ref Wood et al., 2019; cited from earlier work
CDK2 Phe80Met (F80M) = CDK2 Phe80Met (F80M) (Homo sapiens, UniProt P24941, F80M); assay: ITC binding of OTS964 to CDK2 Phe80Met
How it was run: (§1)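 Human CDK2 (res. 1–298, wild-type or point mutant) is expressed as a GST-PreScission fusion with yeast CAK1 in E. coli BL21(DE3), then tag-cleaved and gel-filtered, with no cyclin. ITC at 25°C in 25 mM HEPES pH 7.5, 250 mM NaCl, 1 mM DTT, 2.0% DMSO: 2250 μM test compound into 150 μM kinase, 38×1 μL injections 180 s apart.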

CDK2 Gly11Glu (G11E) = CDK2 Gly11Glu (G11E) (Homo sapiens, UniProt P24941, G11E); assay: ITC binding of OTS964 to CDK2 Gly11Glu
How it was run: as §1

other CDKs = details: ref Lin et al., 2019, cited from earlier work
CDK11 G223A/E89G/M160F = CDK11 G223A/E89G/M160F (Homo sapiens, UniProt P21127, E445G/G579A/M516F); assay: ITC binding of OTS964 to CDK11 triple mutant
Chain of CDK11 G223A/E89G/M160F (P21127 428-736 E445G/M516F/G579A): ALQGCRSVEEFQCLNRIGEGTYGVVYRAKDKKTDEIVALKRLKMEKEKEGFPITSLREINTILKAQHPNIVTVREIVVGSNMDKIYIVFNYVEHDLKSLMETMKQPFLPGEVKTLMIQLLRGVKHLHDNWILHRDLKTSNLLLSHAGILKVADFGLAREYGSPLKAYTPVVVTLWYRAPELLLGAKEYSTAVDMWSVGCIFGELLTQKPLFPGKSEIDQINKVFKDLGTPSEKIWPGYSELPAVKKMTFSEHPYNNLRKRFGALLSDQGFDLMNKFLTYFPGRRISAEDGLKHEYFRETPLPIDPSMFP

[1] = system: tumor cell lines harbouring FBXW7−/− mutations; details: FBXW7−/− versus FBXW7 wild-type tumor cell lines; ref O’Brien et al. (2022); cited from earlier work
[2] = molecular target: CDK2-cyclin A Gly11Glu (G11E) (Homo sapiens, UniProt P24941, G11E); assay: ITC binding of OTS964 to CDK2 Gly11Glu-cyclin A
CDK11 Gly223Ser = CDK11 Gly223Ser (Homo sapiens, UniProt P21127, G579S); assay: ITC binding of OTS964 to CDK11 Gly223Ser
Chain of CDK11 Gly223Ser (P21127 428-736 G579S): as the sequence (P21127 428-736 E445G/M516F/G579A) above, with G18E, F89M, A152S counted along it

CDK2 Ala144Gly (A144G) = CDK2 Ala144Gly (A144G) (Homo sapiens, UniProt P24941, A144G); assay: ITC binding of OTS964 to CDK2 Ala144Gly
How it was run: as §1

CDK11 Glu89Gly (E89G) = CDK11 Glu89Gly (E89G) (Homo sapiens, UniProt P21127, E445G); assay: ITC binding of OTS964 to CDK11 Glu89Gly
Chain of CDK11 Glu89Gly (E89G) (P21127 428-736 E445G): as the sequence (P21127 428-736 E445G/M516F/G579A) above, with F89M, A152G counted along it

CDK2 Wild-type = CDK2 Wild-type (Homo sapiens, UniProt P24941); assay: ITC binding of OTS964 to CDK2 wild-type
How it was run: as §1

[3] = molecular target: CDK11 Wild-type (CDK11B residues 72–380) (Homo sapiens, UniProt P21127); assay: ITC binding of OTS964 to CDK11 wild-type
Chain of CDK11 Wild-type (CDK11B residues 72–380) (P21127 428-736): as the sequence (P21127 428-736 E445G/M516F/G579A) above, with G18E, F89M, A152G counted along it

CDK7 = details: KINOMEscan panel of CDKs; ref Lin et al., 2019; cited from earlier work
CDK11 Gly223Ala (G223A) = CDK11 Gly223Ala (G223A) (Homo sapiens, UniProt P21127, G579A); assay: ITC binding of OTS964 to CDK11 Gly223Ala
Chain of CDK11 Gly223Ala (G223A) (P21127 428-736 G579A): as the sequence (P21127 428-736 E445G/M516F/G579A) above, with G18E, F89M counted along it

[4] = molecular target: CDK2-cyclin A Ala144Gly (A144G) (Homo sapiens, UniProt P24941, A144G); assay: ITC binding of OTS964 to CDK2 Ala144Gly-cyclin A
[5] = molecular target: CDK2-cyclin A Phe80Met (F80M) (Homo sapiens, UniProt P24941, F80M); assay: ITC binding of OTS964 to CDK2 Phe80Met-cyclin A
CDK2-cyclin A Wild-type = CDK2-cyclin A Wild-type (Homo sapiens, UniProt P24941); assay: ITC binding of OTS964 to CDK2-cyclin A wild-type; details: for Kd: mean ± SD
CDK11 Met160Phe (M160F) = CDK11 Met160Phe (M160F) (Homo sapiens, UniProt P21127, M516F); assay: ITC binding of OTS964 to CDK11 Met160Phe
Chain of CDK11 Met160Phe (M160F) (P21127 428-736 M516F): as the sequence (P21127 428-736 E445G/M516F/G579A) above, with G18E, A152G counted along it

[6] = ITC, CDK2 Gly11Glu with cyclin A
[7] = ITC, CDK2 Ala144Gly with cyclin A
[8] = ITC, CDK2 Phe80Met with cyclin A
[9] = ITC, CDK2 wild-type with cyclin A

## Cc1ncc(-c2ccnc(Nc3ccc(S(C)(=O)=O)cc3)n2)n1C(C)C [AZD5438]
CDK2 and CDK1
  difference in affinity between CDK2 and CDK1: ~ 170 X

## Cc1cc(O)c(-c2ccc(C(C)CN(C)C)cc2)c2c1[nH]c(=O)c1sccc12 (stereo not drawn) [OTS964]
CDK2 Phe80Met (F80M)
  Kd: 32400 ± 1900 nM
CDK2 Phe80Met (F80M); ITC, 25°C, CDK2 Phe80Met, no cyclin
  N (sites): 0.804 sites
CDK2 Phe80Met (F80M); ITC, CDK2 Phe80Met, no cyclin
  ΔS: −19.1 ± 1.1 cal/mol/K
CDK2 Phe80Met (F80M); ITC, CDK2 Phe80Met, no cyclin, ΔG = ΔH − TΔS
  ΔG: 17.5 ± 0.6 kcal/mol
CDK2 Gly11Glu (G11E)
  Kd: 6820 ± 530 nM
CDK2 Gly11Glu (G11E); ITC, 25°C, CDK2 Gly11Glu, no cyclin
  N (sites): 0.866 sites
CDK2 Gly11Glu (G11E); ITC, CDK2 Gly11Glu, no cyclin
  ΔH: -9.45 ± 0.32 kcal/mol
  ΔS: −8.05 ± 1.23 cal/mol/K
CDK2 Gly11Glu (G11E); ITC, CDK2 Gly11Glu, no cyclin, ΔG = ΔH − TΔS
  ΔG: -7.05 ± 0.05 kcal/mol
Other CDKs; KINOMEscan panel of CDKs
  binding to other CDKs tested: no apparent binding
Other CDKs; other CDKs
  Kd: > 3000 nM
Other CDKs
  higher affinity for CDK11 than other CDKs: at least 75 fold
CDK11 G223A/E89G/M160F
  Kd: 320 ± 66 nM
[1]
  sensitivity to OTS964 treatment: more sensitive
[2]
  Kd: 621 ± 16 nM
[2]; ITC, 25°C, CDK2 Gly11Glu with cyclin A
  N (sites): 1.16 sites
[2]; [6]
  ΔH: -7.13 ± 0.21 kcal/mol
  ΔS: 4.48 ± 0.76 cal/mol/K
[2]; ITC, CDK2 Gly11Glu with cyclin A, ΔG = ΔH − TΔS
  ΔG: -8.47 ± 0.02 kcal/mol
CDK11 Gly223Ser
  Kd: 853 ± 56 nM
CDK2 Ala144Gly (A144G)
  Kd: 16000 ± 4600 nM
CDK2 Ala144Gly (A144G); ITC, 25°C, CDK2 Ala144Gly, no cyclin
  N (sites): 0.554 sites
CDK2 Ala144Gly (A144G); ITC, CDK2 Ala144Gly, no cyclin
  ΔH: -10.6 ± 1.2 kcal/mol
  ΔS: −13.4 ± 4.5 cal/mol/K
CDK2 Ala144Gly (A144G); ITC, CDK2 Ala144Gly, no cyclin, ΔG = ΔH − TΔS
  ΔG: -6.56 ± 0.17 kcal/mol
CDK11 Glu89Gly (E89G)
  Kd: 50.9 ± 3.3 nM
CDK2 Wild-type
  Kd: 16300 ± 1700 nM
CDK2 Wild-type; ITC KD, CDK2 without cyclin vs monomeric CDK11
  weaker binding than monomeric CDK11: ~ 250 fold
CDK2 Wild-type; ITC, 25°C, CDK2 wild-type, no cyclin
  N (sites): 0.704 sites
CDK2 Wild-type; ITC, CDK2 wild-type, no cyclin
  ΔH: -9.12 ± 0.60 kcal/mol
  ΔS: −8.66 ± 1.80 cal/mol/K
CDK2 Wild-type; ITC, CDK2 wild-type, no cyclin, ΔG = ΔH − TΔS
  ΔG: -6.54 ± 0.06 kcal/mol
[3]
  Kd: 65.4 ± 18 nM
CDK7
  more potent against CDK11 than against CDK7: 10 X
CDK11 Gly223Ala (G223A)
  Kd: 31.7 ± 13.8 nM
[4]
  Kd: 3030 ± 150 nM
[4]; ITC, 25°C, CDK2 Ala144Gly with cyclin A
  N (sites): 1.04 sites
[4]; [7]
  ΔH: -6.92 ± 0.01 kcal/mol
  ΔS: 2.04 ± 0.11 cal/mol/K
[4]; ITC, CDK2 Ala144Gly with cyclin A, ΔG = ΔH − TΔS
  ΔG: -7.53 ± 0.03 kcal/mol
[5]
  Kd: 4980 ± 440 nM
[5]; ITC, 25°C, CDK2 Phe80Met with cyclin A
  N (sites): 1.28 sites
[5]; [8]
  ΔH: -9.69 ± 0.08 kcal/mol
  ΔS: −8.23 ± 0.44 cal/mol/K
[5]; ITC, CDK2 Phe80Met with cyclin A, ΔG = ΔH − TΔS
  ΔG: -7.24 ± 0.05 kcal/mol
CDK2-cyclin A Wild-type; ITC KD
  enhancement of binding of CDK2 to OTS964 in the presence versus absence of cyclin A: 7 fold
CDK2-cyclin A Wild-type; ITC, 25°C, CDK2 wild-type with cyclin A
  N (sites): 1.00 sites
CDK2-cyclin A Wild-type; [9]
  ΔH: -8.64 ± 1.06 kcal/mol
  ΔS: −2.64 ± 2.99 cal/mol/K
CDK2-cyclin A Wild-type; ITC, CDK2 wild-type with cyclin A, ΔG = ΔH − TΔS
  ΔG: -7.85 ± 0.18 kcal/mol
CDK2-cyclin A Wild-type; ITC, 25°C, CDK2 wild-type with cyclin A, n=2
  Kd: 1820 ± 500 nM
CDK2-cyclin A Wild-type; ITC, CDK2 in the presence of cyclin A
  Kd: 1800 ± 500 nM
CDK11 Met160Phe (M160F)
  Kd: 556 ± 26 nM
